Experimental data published in ChEMBL document CHEMBL2396604, “Synthesis and structure activity relationship of tetrahydroisoquinoline-based potentiators of GluN2C and GluN2D containing N-methyl-D-aspartate receptors” (J Med Chem, 2013).

Legend:
[1] = target: D(4) dopamine receptor (Homo sapiens) (UniProt P21917); test: Inhibition of dopamine D4 receptor (unknown origin) at 5 uM by psychoactive drug screening programme assay
Summary of the method: (§1)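 Radioligand binding screen run by PDSP. Displacement of ligand binding was measured with test compound at 5 µM, n=4 per target.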

[2] = target: D(3) dopamine receptor (Homo sapiens) (UniProt P35462); test: Inhibition of dopamine D3 receptor (unknown origin) at 5 uM by psychoactive drug screening programme assay; summary of the method: as §1
D(3) dopamine receptor (Homo sapiens), sequence (P35462 whole entry): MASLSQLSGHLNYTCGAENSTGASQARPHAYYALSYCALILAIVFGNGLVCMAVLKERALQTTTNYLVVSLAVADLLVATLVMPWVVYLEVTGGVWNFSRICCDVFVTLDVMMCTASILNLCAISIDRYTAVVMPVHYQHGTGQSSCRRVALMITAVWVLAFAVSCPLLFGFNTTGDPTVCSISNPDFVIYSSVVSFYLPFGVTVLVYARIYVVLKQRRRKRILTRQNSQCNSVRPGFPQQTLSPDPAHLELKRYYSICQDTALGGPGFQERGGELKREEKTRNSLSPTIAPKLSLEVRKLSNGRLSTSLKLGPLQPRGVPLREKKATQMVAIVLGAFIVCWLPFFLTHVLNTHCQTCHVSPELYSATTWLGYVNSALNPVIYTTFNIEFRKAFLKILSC

[3] = target: Beta-3 adrenergic receptor (Homo sapiens) (UniProt P13945); test: Inhibition of adrenergic beta3 receptor (unknown origin) at 5 uM by psychoactive drug screening programme assay; summary of the method: as §1
Beta-3 adrenergic receptor (Homo sapiens), sequence (P13945 whole entry, looked up): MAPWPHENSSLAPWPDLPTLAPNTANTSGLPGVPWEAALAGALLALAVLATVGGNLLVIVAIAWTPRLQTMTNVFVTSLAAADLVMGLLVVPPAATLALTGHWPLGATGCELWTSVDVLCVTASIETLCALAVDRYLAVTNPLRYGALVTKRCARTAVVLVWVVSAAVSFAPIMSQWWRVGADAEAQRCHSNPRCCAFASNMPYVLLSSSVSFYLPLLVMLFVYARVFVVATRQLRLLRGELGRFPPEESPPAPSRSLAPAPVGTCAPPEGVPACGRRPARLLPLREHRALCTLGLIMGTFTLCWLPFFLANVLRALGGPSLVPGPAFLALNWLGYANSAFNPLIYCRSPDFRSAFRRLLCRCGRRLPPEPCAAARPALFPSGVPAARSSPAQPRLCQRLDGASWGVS

[4] = target: Alpha-2A adrenergic receptor (Homo sapiens) (UniProt P08913); test: Inhibition of adrenergic alpha2A receptor (unknown origin) at 5 uM by psychoactive drug screening programme assay; summary of the method: as §1
Alpha-2A adrenergic receptor (Homo sapiens), sequence (P08913 whole entry): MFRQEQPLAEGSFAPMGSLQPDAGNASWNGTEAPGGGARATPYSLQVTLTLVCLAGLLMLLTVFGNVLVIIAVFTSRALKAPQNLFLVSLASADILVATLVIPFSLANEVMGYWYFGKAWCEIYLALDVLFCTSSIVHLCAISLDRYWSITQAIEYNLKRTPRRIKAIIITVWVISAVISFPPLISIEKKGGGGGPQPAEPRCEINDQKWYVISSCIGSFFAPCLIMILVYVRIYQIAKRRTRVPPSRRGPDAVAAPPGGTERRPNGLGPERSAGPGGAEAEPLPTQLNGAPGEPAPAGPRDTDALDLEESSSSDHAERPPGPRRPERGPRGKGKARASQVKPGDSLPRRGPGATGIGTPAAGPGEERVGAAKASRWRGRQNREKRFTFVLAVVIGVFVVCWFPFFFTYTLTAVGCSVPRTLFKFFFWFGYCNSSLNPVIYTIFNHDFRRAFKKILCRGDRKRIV

[5] = target: Histamine H3 receptor (Homo sapiens) (UniProt Q9Y5N1); test: Inhibition of H3 histamine receptor (unknown origin) at 5 uM by psychoactive drug screening programme assay; summary of the method: as §1
Histamine H3 receptor (Homo sapiens), sequence (Q9Y5N1 whole entry): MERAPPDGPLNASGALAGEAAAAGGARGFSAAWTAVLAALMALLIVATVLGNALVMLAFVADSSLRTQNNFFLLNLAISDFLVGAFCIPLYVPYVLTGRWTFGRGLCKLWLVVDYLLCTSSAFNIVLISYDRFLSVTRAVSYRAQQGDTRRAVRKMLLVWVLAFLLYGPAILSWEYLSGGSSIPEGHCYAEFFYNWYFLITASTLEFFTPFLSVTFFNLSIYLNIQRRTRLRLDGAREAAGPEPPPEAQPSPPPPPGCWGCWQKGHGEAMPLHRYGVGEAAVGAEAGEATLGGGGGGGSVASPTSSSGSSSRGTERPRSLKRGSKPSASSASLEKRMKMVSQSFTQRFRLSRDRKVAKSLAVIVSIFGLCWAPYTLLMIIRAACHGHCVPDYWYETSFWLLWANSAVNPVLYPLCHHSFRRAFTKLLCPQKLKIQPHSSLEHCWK

[6] = target: P2X purinoceptor 2 (Rattus norvegicus) (UniProt P49653); test: Activity at rat recombinant purinergic P2X2 receptor expressed in Xenopus oocytes assessed as effect on ATP-induced activation at 3 uM by two-electrode voltage clamp technique relative to control; type: cell-based; settings: Oocyte
P2X purinoceptor 2 (Rattus norvegicus), sequence (P49653 whole entry, the tested form may be a part): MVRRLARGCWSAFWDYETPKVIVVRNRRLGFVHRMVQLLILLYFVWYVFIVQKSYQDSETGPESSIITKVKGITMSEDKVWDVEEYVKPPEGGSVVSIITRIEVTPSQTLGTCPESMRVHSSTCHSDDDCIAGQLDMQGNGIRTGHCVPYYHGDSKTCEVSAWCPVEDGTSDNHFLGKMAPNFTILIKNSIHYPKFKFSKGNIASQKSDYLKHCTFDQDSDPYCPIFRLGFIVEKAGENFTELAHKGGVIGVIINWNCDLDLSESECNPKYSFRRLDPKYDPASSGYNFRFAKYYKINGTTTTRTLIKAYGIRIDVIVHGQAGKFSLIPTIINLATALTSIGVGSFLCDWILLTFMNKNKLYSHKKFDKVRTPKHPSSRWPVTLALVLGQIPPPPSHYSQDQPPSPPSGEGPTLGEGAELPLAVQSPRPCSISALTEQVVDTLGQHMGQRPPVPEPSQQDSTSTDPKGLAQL
Summary of the method: (§2)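 Two-electrode voltage clamp of Xenopus oocytes injected with 1–5 ng cRNA and kept in Barth's solution at 15°C for 2–5 days. Oocytes were perfused with 90 mM NaCl, 1.0 KCl, 0.5 BaCl2, 0.005 EDTA, 10 HEPES, pH 7.4, 23°C, and held at -40 mV. Compound was co-applied at 3 µM with agonist from 20 mM DMSO stocks, final DMSO 0.05–0.5%.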

[7] = target: Sodium-dependent serotonin transporter (Homo sapiens) (UniProt P31645); test: Inhibition of serotonin transporter (unknown origin) at 5 uM by psychoactive drug screening programme assay
[8] = target: Sodium-dependent dopamine transporter (Homo sapiens) (UniProt Q01959); test: Inhibition of dopamine transporter (unknown origin) at 5 uM by psychoactive drug screening programme assay; summary of the method: as §1
[9] = target: Glutamate NMDA receptor; Grin1/Grin2c (Rattus norvegicus) (UniProt P35439+Q00961); test: Activity at rat recombinant GluN1/GluN2C receptor expressed in Xenopus oocytes assessesed as effect of glycine/glutamate-induced response at 3 uM by two-electrode voltage clamp technique relative to control; type: cell-based; settings: Oocyte; summary of the method: as §2
[10] = target: D(1A) dopamine receptor (Homo sapiens) (UniProt P21728); test: Inhibition of dopamine D1 receptor (unknown origin) at 5 uM by psychoactive drug screening programme assay; summary of the method: as §1
[11] = target: Delta-type opioid receptor (Homo sapiens) (UniProt P41143); test: Inhibition of delta opioid receptor (unknown origin) at 5 uM by psychoactive drug screening programme assay; summary of the method: as §1
Delta-type opioid receptor (Homo sapiens), sequence (P41143 whole entry): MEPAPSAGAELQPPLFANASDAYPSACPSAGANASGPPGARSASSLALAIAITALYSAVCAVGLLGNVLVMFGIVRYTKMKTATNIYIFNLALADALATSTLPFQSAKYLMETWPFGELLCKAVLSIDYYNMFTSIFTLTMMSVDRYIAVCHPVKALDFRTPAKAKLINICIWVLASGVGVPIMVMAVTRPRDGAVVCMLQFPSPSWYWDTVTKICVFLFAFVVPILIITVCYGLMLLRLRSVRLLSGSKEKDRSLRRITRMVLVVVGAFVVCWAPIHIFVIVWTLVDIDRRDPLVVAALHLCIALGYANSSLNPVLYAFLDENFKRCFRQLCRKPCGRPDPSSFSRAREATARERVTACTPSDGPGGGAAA

[12] = target: Glutamate receptor ionotropic, kainate 1 (Rattus norvegicus) (UniProt P22756); test: Activity at rat recombinant GluK1 receptor expressed in Xenopus oocytes assessed as effect on glutamate-induced response at 3 uM by two-electrode voltage clamp technique relative to control; type: cell-based; settings: Oocyte; summary of the method: as §2
[13] = target: 5-hydroxytryptamine receptor 1E (Homo sapiens) (UniProt P28566); test: Inhibition of serotonin 5-HT1E receptor (unknown origin) at 5 uM by psychoactive drug screening programme assay; summary of the method: as §1
[14] = target: 5-hydroxytryptamine receptor 1A (Homo sapiens) (UniProt P08908); test: Inhibition of serotonin 5-HT1A receptor (unknown origin) at 5 uM by psychoactive drug screening programme assay; summary of the method: as §1
5-hydroxytryptamine receptor 1A (Homo sapiens), sequence (P08908 whole entry): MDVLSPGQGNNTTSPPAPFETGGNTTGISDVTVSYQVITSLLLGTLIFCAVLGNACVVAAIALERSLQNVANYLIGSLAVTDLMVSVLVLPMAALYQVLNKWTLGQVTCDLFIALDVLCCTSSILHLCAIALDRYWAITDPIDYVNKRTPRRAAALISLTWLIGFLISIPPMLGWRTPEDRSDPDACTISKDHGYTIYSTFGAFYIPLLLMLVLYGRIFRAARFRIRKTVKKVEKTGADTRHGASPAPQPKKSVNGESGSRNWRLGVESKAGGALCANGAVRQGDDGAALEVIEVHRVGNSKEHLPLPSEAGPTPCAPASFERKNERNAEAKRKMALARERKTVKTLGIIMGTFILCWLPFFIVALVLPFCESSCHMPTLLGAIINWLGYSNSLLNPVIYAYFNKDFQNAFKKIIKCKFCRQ

[15] = target: Nicotinic acetylcholine receptor alpha9/alpha10 (Rattus norvegicus) (UniProt P43144+Q9JLB5); test: Activity at rat recombinant alpha9alpha10 nAChR expressed in Xenopus oocytes assessed as effect on acetylcholine-induced response at 3 uM by two-electrode voltage clamp technique relative to control; type: cell-based; settings: Oocyte; summary of the method: as §2
[16] = target: Glutamate NMDA receptor; Grin1/Grin2b (Rattus norvegicus) (UniProt P35439+Q00960); test: Activity at rat recombinant GluN1/GluN2B receptor expressed in Xenopus oocytes assessed as effect of glycine/glutamate-induced response at 3 uM by two-electrode voltage clamp technique relative to control; type: cell-based; settings: Oocyte; summary of the method: as §2
[17] = target: Muscarinic acetylcholine receptor M4 (Homo sapiens) (UniProt P08173); test: Inhibition of M4 receptor (unknown origin) at 5 uM by psychoactive drug screening programme assay; summary of the method: as §1
[18] = target: Alpha-1D adrenergic receptor (Homo sapiens) (UniProt P25100); test: Inhibition of adrenergic alpha1D receptor (unknown origin) at 5 uM by psychoactive drug screening programme assay; summary of the method: as §1
[19] = target: Ionotropic glutamate receptor NMDA 1/2D (Rattus norvegicus, UniProt P35439+Q62645); test: Activity at rat recombinant GluN1/GluN2D receptor assessed as potentiation of glycine/glutamate-induced activation by two-electrode voltage clamp technique; type: protein-complex assay
[20] = target: 5-hydroxytryptamine receptor 1B (Homo sapiens) (UniProt P28222); test: Inhibition of serotonin 5-HT1B receptor (unknown origin) at 5 uM by psychoactive drug screening programme assay; summary of the method: as §1
[21] = target: 5-hydroxytryptamine receptor 3A (Rattus norvegicus) (UniProt P35563); test: Activity at rat recombinant serotonin 5-HT3A receptor expressed in Xenopus oocytes assessed as effect on serotonin-induced activation at 3 uM by two-electrode voltage clamp technique relative to control; type: cell-based; settings: Oocyte; summary of the method: as §2
[22] = target: Glutamate receptor 3 (Rattus norvegicus) (UniProt P19492); test: Activity at rat recombinant GluA3 receptor expressed in Xenopus oocytes assessed as effect on glutamate-induced response at 3 uM by two-electrode voltage clamp technique relative to control; type: cell-based; settings: Oocyte; summary of the method: as §2
[23] = target: 5-hydroxytryptamine receptor 5A (Homo sapiens) (UniProt P47898); test: Inhibition of serotonin 5-HT5A receptor (unknown origin) at 5 uM by psychoactive drug screening programme assay
5-hydroxytryptamine receptor 5A (Homo sapiens), sequence (P47898 whole entry): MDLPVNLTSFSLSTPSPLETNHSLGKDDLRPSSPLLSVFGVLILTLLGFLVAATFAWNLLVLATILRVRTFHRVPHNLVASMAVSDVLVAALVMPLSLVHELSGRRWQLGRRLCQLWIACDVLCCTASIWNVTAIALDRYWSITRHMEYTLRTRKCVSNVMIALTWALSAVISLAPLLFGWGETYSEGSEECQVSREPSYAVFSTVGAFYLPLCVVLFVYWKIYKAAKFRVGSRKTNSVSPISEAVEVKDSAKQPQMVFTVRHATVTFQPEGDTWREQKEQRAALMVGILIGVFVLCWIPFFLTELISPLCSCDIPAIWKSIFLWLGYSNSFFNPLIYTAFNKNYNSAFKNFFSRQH

[24] = target: Ionotropic glutamate receptor NMDA 1/2D (Rattus norvegicus) (UniProt P35439+Q62645); test: Activity at rat recombinant GluN1/GluN2D receptor expressed in Xenopus oocytes assessesed as effect of glycine/glutamate-induced response at 3 uM by two-electrode voltage clamp technique relative to control; type: cell-based; settings: Oocyte; summary of the method: as §2
[25] = target: Muscarinic acetylcholine receptor M2 (Homo sapiens) (UniProt P08172); test: Inhibition of M2 receptor (unknown origin) at 5 uM by psychoactive drug screening programme assay; summary of the method: as §1
Muscarinic acetylcholine receptor M2 (Homo sapiens), sequence (P08172 whole entry): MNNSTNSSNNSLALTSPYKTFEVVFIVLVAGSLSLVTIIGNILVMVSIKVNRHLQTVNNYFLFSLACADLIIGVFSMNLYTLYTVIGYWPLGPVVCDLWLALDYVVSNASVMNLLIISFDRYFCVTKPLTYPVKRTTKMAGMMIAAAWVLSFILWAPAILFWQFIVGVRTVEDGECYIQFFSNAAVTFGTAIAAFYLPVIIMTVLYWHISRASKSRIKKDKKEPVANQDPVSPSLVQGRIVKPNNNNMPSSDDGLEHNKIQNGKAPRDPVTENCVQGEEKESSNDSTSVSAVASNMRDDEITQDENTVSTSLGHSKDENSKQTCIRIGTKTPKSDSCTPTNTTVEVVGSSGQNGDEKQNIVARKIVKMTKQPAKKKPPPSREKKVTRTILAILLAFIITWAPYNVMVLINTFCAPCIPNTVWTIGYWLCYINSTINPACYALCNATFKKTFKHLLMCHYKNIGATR

[26] = target: Alpha-1A adrenergic receptor (Homo sapiens) (UniProt P35348); test: Inhibition of adrenergic alpha1A receptor (unknown origin) at 5 uM by psychoactive drug screening programme assay; summary of the method: as §1
Alpha-1A adrenergic receptor (Homo sapiens), sequence (P35348 whole entry): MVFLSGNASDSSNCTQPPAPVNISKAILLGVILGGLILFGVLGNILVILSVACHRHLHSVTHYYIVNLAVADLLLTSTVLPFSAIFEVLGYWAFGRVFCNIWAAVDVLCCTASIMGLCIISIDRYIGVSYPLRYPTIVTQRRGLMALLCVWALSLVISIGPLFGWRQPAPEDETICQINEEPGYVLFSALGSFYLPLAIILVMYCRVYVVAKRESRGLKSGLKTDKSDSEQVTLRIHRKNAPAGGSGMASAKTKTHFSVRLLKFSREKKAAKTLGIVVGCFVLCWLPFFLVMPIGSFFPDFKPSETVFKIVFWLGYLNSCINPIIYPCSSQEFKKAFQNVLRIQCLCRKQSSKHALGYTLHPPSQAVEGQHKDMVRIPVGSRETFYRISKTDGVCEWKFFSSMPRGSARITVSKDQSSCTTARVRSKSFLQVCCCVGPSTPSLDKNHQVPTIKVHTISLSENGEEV

[27] = target: Neuronal acetylcholine receptor; alpha4/beta2 (Homo sapiens) (UniProt P17787+P43681); test: Activity at human recombinant alpha4beta2 nAChR expressed in Xenopus oocytes assessed as effect on acetylcholine-induced activation at 3 uM by two-electrode voltage clamp technique relative to control; type: cell-based; settings: Oocyte; summary of the method: as §2
[28] = target: Alpha-2B adrenergic receptor (Homo sapiens) (UniProt P18089); test: Inhibition of adrenergic alpha2B receptor (unknown origin) at 5 uM by psychoactive drug screening programme assay; summary of the method: as §1
Alpha-2B adrenergic receptor (Homo sapiens), sequence (P18089 whole entry): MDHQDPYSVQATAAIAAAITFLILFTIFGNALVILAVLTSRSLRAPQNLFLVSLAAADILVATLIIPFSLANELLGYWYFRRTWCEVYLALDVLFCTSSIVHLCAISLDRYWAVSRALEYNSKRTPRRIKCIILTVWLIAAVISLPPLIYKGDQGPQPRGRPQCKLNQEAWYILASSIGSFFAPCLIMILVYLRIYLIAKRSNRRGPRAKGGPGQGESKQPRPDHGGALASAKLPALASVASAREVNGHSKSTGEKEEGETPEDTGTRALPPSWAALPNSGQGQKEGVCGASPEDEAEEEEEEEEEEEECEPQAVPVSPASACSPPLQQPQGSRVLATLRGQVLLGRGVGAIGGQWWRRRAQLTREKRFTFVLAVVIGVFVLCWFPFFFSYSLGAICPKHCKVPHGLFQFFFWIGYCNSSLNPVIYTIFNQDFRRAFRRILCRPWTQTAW

[29] = target: 5-hydroxytryptamine receptor 2A (Homo sapiens) (UniProt P28223); test: Inhibition of serotonin 5-HT2A receptor (unknown origin) at 5 uM by psychoactive drug screening programme assay; summary of the method: as §1

In the case of `COc1ccc(OCC2c3ccc(OCc4ccccc4)cc3CCN2C(=O)c2cccc(Br)c2)cc1` (centres undefined), the inhibition [1] is reported as < 50%, the inhibition [2] is reported as < 50% and the inhibition [3] is reported as < 50%. For the same compound, the inhibition [4] was < 50%, the inhibition [5] was < 50% and the Activity [6] was 94%. For the same compound, the inhibition [7] was < 50%, the inhibition [8] was < 50% and the Activity [9] was 247%. The inhibition [10] was < 50%, the inhibition [11] was < 50% and the Activity [12] was 101%. For the same compound, the inhibition [13] was < 50%, the inhibition [14] was < 50% and the Activity [15] was 92%. The Activity [16] was 102%, the inhibition [17] was < 50% and the inhibition [18] was < 50%. For the same compound, the EC50 [19] was 0.3 µM, the inhibition [20] was < 50% and the Activity [21] was 93%. The Activity [22] was 99%, the inhibition [23] was < 50% and the Activity [24] was 213%. For the same compound, the inhibition [25] was < 50%, the inhibition [26] was < 50% and the Activity [27] was 91%. For the same compound, the inhibition [28] was < 50% and the inhibition [29] was < 50%.
